In ChEMBL document CHEMBL4251655 (Eur J Med Chem, 2018):
Values after ≈ are worked out from the molar mass of the structure shown.

Assays:
[1] = biological target: T1, Serine/threonine-protein kinase Sgk1 (Homo sapiens) (UniProt O00141); test: Inhibition of recombinant human GST-tagged SGK1 expressed in baculovirus expression system at 1 uM relative to control
T1 sequence (whole entry): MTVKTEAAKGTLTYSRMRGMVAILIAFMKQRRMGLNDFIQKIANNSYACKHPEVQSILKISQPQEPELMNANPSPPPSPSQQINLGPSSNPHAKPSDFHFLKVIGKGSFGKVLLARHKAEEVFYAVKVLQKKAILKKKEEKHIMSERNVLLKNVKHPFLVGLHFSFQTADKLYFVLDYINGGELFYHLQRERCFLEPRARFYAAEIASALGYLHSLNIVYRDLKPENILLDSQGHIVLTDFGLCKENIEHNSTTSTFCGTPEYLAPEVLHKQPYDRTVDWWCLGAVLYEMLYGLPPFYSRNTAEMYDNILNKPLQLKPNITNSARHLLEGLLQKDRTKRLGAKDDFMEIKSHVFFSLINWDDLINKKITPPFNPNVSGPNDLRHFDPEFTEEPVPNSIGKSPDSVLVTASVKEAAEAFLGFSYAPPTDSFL
Outline: (§1)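 Forty-kinase selectivity panel; each compound tested at a single 1 µM concentration in the presence of 1 mM ATP; result given as percent inhibition.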

[2] = Oral bioavailability in rat at 1 mg/kg administered via gavage; type: ADME, organism-based; conditions: in vivo
Outline: (§2)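 Rat, oral dosing as a solution.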

[3] = biological target: T2, Tyrosine-protein kinase JAK3 (Homo sapiens) (UniProt P52333); test: Inhibition of recombinant human GST-tagged JAK3 expressed in baculovirus expression system at 1 uM relative to control; outline: as §1
T2 sequence (whole entry): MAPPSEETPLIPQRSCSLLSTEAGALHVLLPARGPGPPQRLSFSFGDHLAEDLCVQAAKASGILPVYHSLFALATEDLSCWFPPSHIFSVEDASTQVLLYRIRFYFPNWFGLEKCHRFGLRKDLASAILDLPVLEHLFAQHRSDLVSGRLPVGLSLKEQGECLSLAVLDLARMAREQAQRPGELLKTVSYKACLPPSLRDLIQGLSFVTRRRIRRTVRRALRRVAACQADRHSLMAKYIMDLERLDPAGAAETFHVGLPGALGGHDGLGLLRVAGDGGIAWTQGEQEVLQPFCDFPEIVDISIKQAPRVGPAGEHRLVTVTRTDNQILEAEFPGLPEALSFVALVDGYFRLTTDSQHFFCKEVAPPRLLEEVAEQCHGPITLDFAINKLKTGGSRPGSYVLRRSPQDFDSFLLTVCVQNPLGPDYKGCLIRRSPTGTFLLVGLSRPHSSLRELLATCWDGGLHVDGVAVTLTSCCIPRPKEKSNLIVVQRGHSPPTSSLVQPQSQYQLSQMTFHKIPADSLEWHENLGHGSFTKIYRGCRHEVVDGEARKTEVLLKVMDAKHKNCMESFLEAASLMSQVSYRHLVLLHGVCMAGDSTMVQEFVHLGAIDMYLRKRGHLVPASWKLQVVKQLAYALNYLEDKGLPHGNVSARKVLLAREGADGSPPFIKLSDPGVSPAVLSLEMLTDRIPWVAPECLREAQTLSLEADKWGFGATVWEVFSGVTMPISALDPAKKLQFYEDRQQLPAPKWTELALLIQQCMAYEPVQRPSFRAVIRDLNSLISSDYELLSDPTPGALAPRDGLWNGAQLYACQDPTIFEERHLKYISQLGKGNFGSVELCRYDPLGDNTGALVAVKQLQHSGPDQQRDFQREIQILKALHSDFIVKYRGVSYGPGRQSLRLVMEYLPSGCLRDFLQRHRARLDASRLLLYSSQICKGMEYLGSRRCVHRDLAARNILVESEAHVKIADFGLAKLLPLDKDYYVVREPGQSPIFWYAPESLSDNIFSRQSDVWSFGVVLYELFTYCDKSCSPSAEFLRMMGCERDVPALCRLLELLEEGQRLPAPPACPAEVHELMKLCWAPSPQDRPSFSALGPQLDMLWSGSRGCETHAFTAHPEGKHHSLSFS

[4] = Clearance in rat hepatocytes assessed per million cells; type: ADME, cell-based, Hepatocyte
[5] = Thermodynamic solubility of the compound at pH 7.4; type: physicochemical; conditions: buffer, read-out: Therm_solubility
[6] = biological target: cAMP-dependent protein kinase catalytic subunit alpha (Homo sapiens) (UniProt P17612); test: Inhibition of recombinant human His-tagged PRKACA expressed in Escherichia coli at 1 uM relative to control; outline: as §1
[7] = Clearance in rat at 1 mg/kg, iv by LC-MS/MS analysis; type: ADME, organism-based; conditions: in vivo
Outline: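 Rat, single 1 mg/kg intravenous dose.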

[8] = biological target: Fibroblast growth factor receptor 1 (Homo sapiens) (UniProt P11362); test: Inhibition of recombinant human His-tagged FGFR1 cytoplasmic domain expressed in baculovirus expression system at 1 uM relative to control; outline: as §1
Fibroblast growth factor receptor 1 (Homo sapiens), sequence (P11362 22-822 limits assumed): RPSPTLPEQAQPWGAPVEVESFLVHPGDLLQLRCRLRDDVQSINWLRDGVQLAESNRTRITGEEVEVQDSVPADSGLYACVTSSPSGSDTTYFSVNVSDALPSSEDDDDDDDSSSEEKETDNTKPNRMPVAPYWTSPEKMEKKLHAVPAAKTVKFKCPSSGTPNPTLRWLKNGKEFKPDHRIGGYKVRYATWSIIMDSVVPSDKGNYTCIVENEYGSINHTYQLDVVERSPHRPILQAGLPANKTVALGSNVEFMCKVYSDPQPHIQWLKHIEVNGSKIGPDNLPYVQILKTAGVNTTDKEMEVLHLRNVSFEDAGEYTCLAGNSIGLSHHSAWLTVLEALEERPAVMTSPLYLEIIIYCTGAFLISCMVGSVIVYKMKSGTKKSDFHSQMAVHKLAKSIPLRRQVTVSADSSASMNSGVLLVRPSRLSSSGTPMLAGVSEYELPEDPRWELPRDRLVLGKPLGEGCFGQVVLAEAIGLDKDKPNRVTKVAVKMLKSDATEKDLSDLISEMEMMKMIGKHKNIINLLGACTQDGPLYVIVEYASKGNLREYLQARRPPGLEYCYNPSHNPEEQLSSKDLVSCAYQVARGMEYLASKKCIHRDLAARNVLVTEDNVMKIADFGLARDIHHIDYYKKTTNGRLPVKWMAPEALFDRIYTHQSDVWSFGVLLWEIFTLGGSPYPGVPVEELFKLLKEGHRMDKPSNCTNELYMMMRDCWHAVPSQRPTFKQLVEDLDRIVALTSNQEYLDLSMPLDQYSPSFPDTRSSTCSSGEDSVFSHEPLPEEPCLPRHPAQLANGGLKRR

[9] = Oral bioavailability in rat at 5 mg/kg administered via gavage; type: ADME, organism-based; conditions: in vivo; outline: as §2

| SMILES | inhibition [1] [%] | bioavailability [2] [%] | inhibition [3] [%] | CLH [4] [µL/min/1e6 cells] | solubility thermodynamic [5] [µM] | inhibition [6] [%] | clearance [7] [mL/min/kg] | inhibition [8] [%] | bioavailability [9] [%] |
| --- | --- | --- | --- | --- | --- | --- | --- | --- | --- |
| COc1ccc(S(C)(=O)=O)cc1C(=O)Nc1cccc(-c2nncn2C(C)C)n1 | 2 | 8 | 12 | < 6 | 5 (≈ 2.08 µg/mL) | -5 | 41 | – | – |
| COc1cc(C)c(S(N)(=O)=O)cc1C(=O)Nc1cccc(-c2nncn2C(C)C)n1 | 1 | – | 16 | – | – | 1 | – | 2 | – |
| COc1ccc(S(N)(=O)=O)cc1C(=O)Nc1cccc(-c2nncn2C(C)C)n1 | – | – | -8 | < 6 | 1.2 (≈ 0.5 µg/mL) | – | 35 | -6 | < 1 |
| COc1cc(C)c(S(C)(=O)=O)cc1C(=O)Nc1cccc(-c2nncn2C(C)C)n1 | 1 | – | 0 | – | – | 3 | – | 2 | – |
| COc1cc(C)c(C(N)=O)cc1C(=O)Nc1cccc(-c2nncn2C(C)C)n1 | -2 | – | 3 | – | – | -1 | – | 2 | – |
| COc1ccc(C(N)=O)cc1C(=O)Nc1cccc(-c2nncn2C(C)C)n1 | -9 | – | – | – | – | -1 | – | -2 | – |
